For assay [1], the target named is T1, IgG receptor FcRn large subunit p51 (Homo sapiens, UniProt P55899). Nature of the assay: Inhibition of human IgG binding to soluble human FcRn by ELISA. An outline of the steps:
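Biotinylated soluble human FcRn immobilized on neutravidin plates, incubated with hIgG (3 nM, constant) and peptide at varying concentrations for 2 h at 37 °C. After washing, bound hIgG detected with peroxidase-conjugated hIgG-specific Fab fragments.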

The target of assay [2] is T1, IgG receptor FcRn large subunit p51. As to the kind of experiment: Binding affinity to human FcRn at pH 6 by surface plasmon resonance assay. The gist of the method: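 Soluble human FcRn coupled to the dextran surface of a CM5 chip; peptide dilutions flowed over the chip. The equilibrium response at each dilution was plotted against concentration and fitted to a steady-state affinity model to give Kd.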
Background: SPR reads the build-up and loss of mass on a sensor chip optically.

Among the data in ChEMBL document CHEMBL1150419, “Structure-activity relationships of a peptide inhibitor of the human FcRn:human IgG interaction” (Bioorg Med Chem, 2008) are IC50 and Kd values, retold here.

T1 sequence (P55899 whole entry, the tested form may be a part): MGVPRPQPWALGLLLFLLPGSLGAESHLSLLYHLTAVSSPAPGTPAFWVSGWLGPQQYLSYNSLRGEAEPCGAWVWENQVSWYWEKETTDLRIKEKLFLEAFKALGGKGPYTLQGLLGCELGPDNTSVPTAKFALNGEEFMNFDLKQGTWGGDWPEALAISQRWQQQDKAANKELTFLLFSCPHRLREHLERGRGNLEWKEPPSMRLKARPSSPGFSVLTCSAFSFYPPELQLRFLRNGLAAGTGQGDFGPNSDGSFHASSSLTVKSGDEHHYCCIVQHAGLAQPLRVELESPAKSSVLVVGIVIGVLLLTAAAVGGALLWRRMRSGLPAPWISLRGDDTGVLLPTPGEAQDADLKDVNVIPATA

The IC50 is the midpoint of a concentration-inhibition curve. A low value points to higher potency. As a reminder, the Kd is the free concentration of one partner at which half of the binding sites on the other are occupied at equilibrium, for simple one-to-one binding. Low readings indicate a tighter complex, high ones a looser complex. `CC(C)C[C@H](NC(=O)CNC(=O)CNC(=O)[C@@H]1Cc2ccccc2CN1C(=O)[C@H](Cc1cnc[nH]1)NC(=O)CNC(=O)[C@@H](NC(=O)[C@@H](NC(=O)[C@H](Cc1ccccc1)NC(=O)[C@H](CCCNC(=N)N)NC(=O)[C@@H](N)CCC(N)=O)C(C)(C)S)[C@@H](C)O)C(=O)N[C@@H](Cc1ccc(O)cc1)C(=O)N1CCC[C@H]1C(=O)N[C@@H](CS)C(=O)N[C@@H](CC(N)=O)C(=O)NCC(=O)N1CCC[C@H]1C(=O)O` had an IC50 in assay [1] greater than 125 µM. In assay [2], this compound gave an equilibrium dissociation constant (Kd) greater than 250 µM.
On to `CC(C)C[C@H](NC(=O)CNC(=O)CNC(=O)[C@@H](NC(=O)[C@H](Cc1cnc[nH]1)NC(=O)CNC(=O)[C@@H](NC(=O)[C@@H](NC(=O)[C@H](Cc1ccccc1)NC(=O)[C@H](CCCN=C(N)N)NC(=O)[C@@H](N)CCC(N)=O)C(C)(C)S)[C@@H](C)O)c1ccccc1)C(=O)N[C@@H](Cc1ccc(O)cc1)C(=O)N1CCC[C@H]1C(=O)N[C@@H](CS)C(=O)N[C@@H](CC(N)=O)C(=O)NCC(=O)N1CCC[C@H]1C(=O)O`, for which, in assay [1], the 50% inhibitory concentration (IC50) is greater than 125 µM. Besides, the Kd in assay [2] was greater than 250 µM.
Taken in the same sequence, the figures for `CC(C)C[C@H](NC(=O)CNC(=O)CNC(=O)[C@H](Cc1ccccc1)NC(=O)[C@H](Cc1cnc[nH]1)NC(=O)[C@@H](C)NC(=O)[C@@H](NC(=O)[C@H](CS)NC(=O)[C@H](Cc1ccccc1)NC(=O)[C@H](CCCN=C(N)N)NC(=O)[C@@H](N)CCC(N)=O)[C@@H](C)O)C(=O)N[C@@H](Cc1ccc(O)cc1)C(=O)N1CCC[C@H]1C(=O)N[C@@H](CS)C(=O)N[C@@H](CC(N)=O)C(=O)NCC(=O)N1CCC[C@H]1C(=O)O` were greater than 125 µM and greater than 250 µM.
Taken in the same sequence, the figures for `Cc1cccc(C[C@H](NC(=O)[C@H](Cc2cnc[nH]2)NC(=O)CNC(=O)[C@@H](NC(=O)[C@@H](NC(=O)[C@H](Cc2ccccc2)NC(=O)[C@H](CCCN=C(N)N)NC(=O)[C@@H](N)CCC(N)=O)C(C)(C)S)[C@@H](C)O)C(=O)NCC(=O)NCC(=O)N[C@@H](CC(C)C)C(=O)N[C@@H](Cc2ccc(O)cc2)C(=O)N2CCC[C@H]2C(=O)N[C@@H](CS)C(=O)N[C@@H](CC(N)=O)C(=O)NCC(=O)N2CCC[C@H]2C(=O)O)c1` were 4.1 µM and 0.67 µM.
Taken in the same sequence, the figures for `CC(C)C[C@@H](C(=O)N[C@@H](Cc1ccc(O)cc1)C(=O)N1CCC[C@H]1C(=O)N[C@@H](CS)C(=O)O)N(C)C(=O)CN(C)C(=O)CNC(=O)[C@H](Cc1ccccc1)NC(=O)[C@H](C)NC(=O)CNC(=O)[C@@H](NC(=O)[C@@H](NC(=O)[C@H](Cc1ccccc1)NC(=O)[C@@H](N)CCCNC(=N)N)C(C)(C)S)[C@@H](C)O` were greater than 100 µM and 9.9 µM.
Consider `CC(C)C[C@H](NC(=O)CNC(=O)C(C)(C)NC(=O)[C@H](Cc1ccccc1)NC(=O)[C@H](Cc1cnc[nH]1)NC(=O)CNC(=O)[C@@H](NC(=O)[C@@H](NC(=O)[C@H](Cc1ccccc1)NC(=O)[C@H](CCCNC(=N)N)NC(=O)[C@@H](N)CCC(N)=O)C(C)(C)S)[C@@H](C)O)C(=O)N[C@@H](Cc1ccc(O)cc1)C(=O)N1CCC[C@H]1C(=O)N[C@@H](CS)C(=O)N[C@@H](CC(N)=O)C(=O)NCC(=O)N1CCC[C@H]1C(=O)O`, for which the IC50 in assay [1] is 17 µM. Moreover, in assay [2], the Kd amounted to 5.2 µM.
With `CC(C)C[C@H](NC(=O)CNC(=O)CNC(=O)[C@H](Cc1ccccc1)NC(=O)[C@H](Cc1cnc[nH]1)NC(=O)CNC(=O)[C@@H](NC(=O)[C@H](CS)NC(=O)[C@@H](N)Cc1ccccc1)[C@@H](C)O)C(=O)N[C@@H](Cc1ccc(O)cc1)C(=O)N1CCC[C@H]1C(=O)N[C@@H](CS)C(=O)N[C@@H](CC(N)=O)C(=O)NCC(=O)N1CCC[C@H]1C(=O)O`, the IC50 in assay [1] was 67 µM. In assay [2], this compound returned a Kd of 11 µM.
Taken in the same sequence, the figures for `CC(C)C[C@H](NC(=O)CN(C)C(=O)CNC(=O)[C@H](Cc1ccccc1)NC(=O)[C@H](Cc1cnc[nH]1)NC(=O)CNC(=O)[C@@H](NC(=O)[C@@H](NC(=O)[C@H](Cc1ccccc1)NC(=O)[C@@H](N)CCCNC(=N)N)C(C)(C)S)[C@@H](C)O)C(=O)N[C@@H](Cc1ccc(O)cc1)C(=O)N1CCC[C@H]1C(=O)N[C@@H](CS)C(=O)O` were 1 µM and 0.058 µM.
Taken in the same sequence, the figures for `CC(C)C[C@H](NC(=O)CNC(=O)CNC(=O)[C@H](Cc1ccccc1)NC(=O)[C@H](Cc1cnc[nH]1)NC(=O)CNC(=O)[C@@H](NC(=O)[C@H](CCC(=O)O)NC(=O)[C@H](Cc1ccccc1)NC(=O)[C@H](CCCNC(=N)N)NC(=O)[C@@H](N)CCC(N)=O)[C@@H](C)O)C(=O)N[C@@H](Cc1ccc(O)cc1)C(=O)N1CCC[C@H]1C(=O)N[C@@H](CCN)C(=O)N[C@@H](CC(N)=O)C(=O)NCC(=O)N1CCC[C@H]1C(=O)O` were 86 µM and 22 µM.
Taken in the same sequence, the figures for `CC(C)C[C@H](NC(=O)[C@@H](C)NC(=O)CNC(=O)[C@H](Cc1ccccc1)NC(=O)[C@H](Cc1cnc[nH]1)NC(=O)CNC(=O)[C@@H](NC(=O)[C@@H](NC(=O)[C@H](Cc1ccccc1)NC(=O)[C@H](CCCN=C(N)N)NC(=O)[C@@H](N)CCC(N)=O)C(C)(C)S)[C@@H](C)O)C(=O)N[C@@H](Cc1ccc(O)cc1)C(=O)N1CCC[C@H]1C(=O)N[C@@H](CS)C(=O)N[C@@H](CC(N)=O)C(=O)NCC(=O)N1CCC[C@H]1C(=O)O` were 2 µM and 0.48 µM.
`CC(C)C[C@H](NC(=O)CNC(=O)CNC(=O)[C@H](Cc1ccccc1)NC(=O)[C@H](C)NC(=O)CNC(=O)[C@@H](NC(=O)[C@H](CS)NC(=O)[C@H](Cc1ccccc1)NC(=O)[C@H](CCCNC(=N)N)NC(=O)[C@@H](N)CCC(N)=O)[C@@H](C)O)C(=O)N[C@@H](Cc1ccc(O)cc1)C(=O)N1CCC[C@H]1C(=O)N[C@@H](CS)C(=O)N[C@@H](CC(N)=O)C(=O)NCC(=O)N1CCC[C@H]1C(=O)O`: in assay [1], the IC50 was greater than 125 µM. In assay [2], the Kd is greater than 250 µM.
Taken in the same sequence, the figures for `CC(C)C[C@H](NC(=O)CNC(=O)CNC(=O)[C@H](Cc1ccc2ccccc2c1)NC(=O)[C@H](Cc1cnc[nH]1)NC(=O)CNC(=O)[C@@H](NC(=O)[C@@H](NC(=O)[C@H](Cc1ccccc1)NC(=O)[C@H](CCCN=C(N)N)NC(=O)[C@@H](N)CCC(N)=O)C(C)(C)S)[C@@H](C)O)C(=O)N[C@@H](Cc1ccc(O)cc1)C(=O)N1CCC[C@H]1C(=O)N[C@@H](CS)C(=O)N[C@@H](CC(N)=O)C(=O)NCC(=O)N1CCC[C@H]1C(=O)O` were 90 µM and 11 µM.
The like results for `CC(C)C[C@H](NC(=O)CNC(=O)CNC(=O)[C@H](Cc1ccc(C(C)(C)C)cc1)NC(=O)[C@H](Cc1cnc[nH]1)NC(=O)CNC(=O)[C@@H](NC(=O)[C@@H](NC(=O)[C@H](Cc1ccccc1)NC(=O)[C@H](CCCNC(=N)N)NC(=O)[C@@H](N)CCC(N)=O)C(C)(C)S)[C@@H](C)O)C(=O)N[C@@H](Cc1ccc(O)cc1)C(=O)N1CCC[C@H]1C(=O)N[C@@H](CS)C(=O)O` were, in that order, greater than 125 µM and 230 µM.
Take `CC(C)C[C@@H](C(=O)N[C@@H](Cc1ccc(O)cc1)C(=O)N1CCC[C@H]1C(=O)N[C@@H](CS)C(=O)O)N(C)C(=O)CN(C)C(=O)CNC(=O)[C@H](Cc1ccccc1)NC(=O)[C@H](Cc1cnc[nH]1)NC(=O)CNC(=O)[C@@H](NC(=O)[C@@H](NC(=O)[C@H](Cc1ccccc1)NC(=O)[C@@H](N)CCCNC(=N)N)C(C)(C)S)[C@@H](C)O`: the concentration for half-maximal inhibition (IC50) in assay [1] worked out at 0.57 µM. In assay [2], the Kd was found to be 0.031 µM.
In assay [1], `CC(C)C[C@H](NC(=O)CNC(=O)CNC(=O)[C@H](Cc1ccccc1)NC(=O)[C@H](Cc1cnc[nH]1)NC(=O)CNC(=O)[C@@H](NC(=O)[C@H](CS)NC(=O)[C@H](Cc1ccccc1)NC(=O)[C@@H](N)CCCN=C(N)N)[C@@H](C)O)C(=O)N[C@@H](Cc1ccc(O)cc1)C(=O)N1CCC[C@H]1C(=O)N[C@@H](CS)C(=O)O` yielded an IC50 of 87 µM. In assay [2], this compound gave a Kd of 10 µM.
